Screening data (PubChem BioAssay)
UCH37 inh: inhibitors of human deubiquitinating enzyme UCH37. 0.33% of 330,000 active. purified proteasome/UCH37, Ub-AMC cleavage fluorescence. Q9Y5K5. inhibition, % (test concentration not listed);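 active = mean inhibition over replicate wells above about 20%, limit read from the data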;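 note: 0% = compound-free wells with enzyme and 100% = wells lacking proteasome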
Target sequence (Q9Y5K5 whole entry, looked up): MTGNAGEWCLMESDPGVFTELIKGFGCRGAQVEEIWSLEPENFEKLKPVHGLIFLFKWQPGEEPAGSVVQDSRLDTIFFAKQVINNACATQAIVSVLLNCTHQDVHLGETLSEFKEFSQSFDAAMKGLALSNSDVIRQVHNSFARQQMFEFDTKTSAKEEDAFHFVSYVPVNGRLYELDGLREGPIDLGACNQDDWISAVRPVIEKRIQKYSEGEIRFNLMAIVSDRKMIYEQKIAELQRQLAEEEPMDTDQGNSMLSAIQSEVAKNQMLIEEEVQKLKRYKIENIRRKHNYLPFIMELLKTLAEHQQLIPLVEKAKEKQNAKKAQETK
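Material: Human UCH37 enzyme supplied as purified proteasome complex | Schedule: 30 min compound-proteasome preincubation then 25 min substrate reaction, room temperature | Detection: AMC fluorescence from Ub-AMC cleavage, excitation 355 nm, emission 460 nm | Benchmarks: Wells without proteasome as full block, compound-free enzyme plus substrate as uninhibited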
H9c2 protect: myocardial damage modulation in H9c2 cells. H9c2 cardiomyocytes, H2O2 injury protection, ATPLite, 2 h. protection from H2O2 cell death, % at 20 µM. 0.63% of 360,000 active;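 active = compounds giving at least 50% protection of heart cells from peroxide-induced death in the single-dose screen, raw or plate-pattern-corrected value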;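 note: 0% = DMSO wells with peroxide and 100% = DMSO wells without peroxide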
hiPSC survival: hiPSC single-cell survival enhancement; ATPlite luminescence; 100% = ROCK inhibitor wells, 0% = DMSO; survival enhancement, % at 20 µM; 0.044% of 360,000 active; in the data active = survival enhancement above about 18%;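 note: cells exposed to compounds for 16 hours before the ATP read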
CRFBP-R2 agonist: CRF-BP/CRF-R2 complex agonism; HEK293 CRF-R2/CRF-BP, calcium dye fluorescence (FLIPR); percent of saturating CRF peptide response; activation, % at 13.2 µM; 0.46% of 350,000 active; AID 588473;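 active = activation of at least 50%, plus an integration ratio under a set limit after plate pattern correction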;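 note: plate controls were neutral control wells without compound for no effect and CRF at EC100 for full effect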
MIN6 prolif-1: induces beta-cell replication in MIN6 cells | proliferation, % at 10 µM | 0.29% of 330,000 active | MIN6 cells proliferation, ATPlite luminescence, 48 h; cells starved in 0.2% serum; 100% = growth in 10% serum;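 active = compounds whose signal lies at least 3.5 SD above the mean of all wells on their plate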;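 note: 0% = DMSO-treated cells in low-serum medium and 100% = 10% serum control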
CRFR2-BP antag: CRF-BP/CRF-R2 complex antagonism. 0.59% of 350,000 active. inhibition, % at 11.8 µM. AID 588475. HEK293 CRF-R2/CRF-BP, CRF-induced calcium fluorescence;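 active = inhibition of the ligand-induced calcium signal above about 50% at the single tested concentration, limit read from the data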
MIN6 prolif-2: confirmation of inducers of beta-cell replication in MIN6 cells; shares compounds with MIN6 prolif-1; MIN6 beta-cell proliferation, ATPlite luminescence, 48 h; cells kept in 0.2% serum; scaled between 0.2% and 10% serum; proliferation increase, % at 50 µM; 920 tested, under 10 active;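 active = proliferation increase above 40% at any of the four tested concentrations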
UCH37 confirm: confirmation of human UCH37 deubiquitinating enzyme inhibitors. shares compounds with UCH37 inh. Proteasome-bound UCH37, Ub-AMC cleavage fluorescence. inhibition, % at 20 µM. 27% of 480 active;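 active = average inhibition over replicates above about 50%, so the earlier screening hit is confirmed, limit read from the data; inactive = the rest, counted as false positives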;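 note: based on cleavage rate fitted by regression over a 30 min kinetic read; 0% = proteasome plus Ub-AMC and 100% = Ub-AMC without proteasome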
Starred values were filed as active, the others as inactive; . = no result shown; ! = a repeat was not active. Shown are actives, neighbours in structure and some others; about 2.1% of the full set was active somewhere.

SMILES | UCH37 inh | H9c2 protect | hiPSC survival | CRFBP-R2 agonist | MIN6 prolif-1 | CRFR2-BP antag | others
CC(=O)OC1CCC2(C=NO)C(=CCC3C4CCC(=O)C4(C)CCC32)C1 (stereo not drawn) | 0.7 | . | . | . | . | .
C[C@]12CCC3C(CCC4=CC(=NOCC(=O)NC(CCC(=O)O)C(=O)O)CC[C@@]43C)C1CCC2O (stereo partly drawn) | 3.9 | . | . | . | . | .
CC12CC[C@H]3[C@@H](CCC4(O)C[C@H](O)CCC34C=NNC(=O)c3ccccc3F)C1(O)CCC2C1=CC(=O)OC1 (stereo partly drawn) | 1.4 | . | . | . | . | .
O=[N+]([O-])c1ccccc1Cl | -0.3 | -0.9 | -0.4 | -1.9 | 1.9 | 12.1
CN1C(=O)/C(=C\c2ccc(N3CCCCC3)o2)C(=O)NC1=S | 21.8* | -3.3 | -0.4 | 130.1* | -0.8 | -68.7
O=C(Nc1ccc(Cl)c(Cl)c1)c1ccco1 | -0.6 | 5.9 | -0.4 | -0.8 | -4.8 | 8.5
CN1C(=O)/C(=C/c2ccc(N3CCCCCC3)o2)C(=O)NC1=S | 17.6 | -4.3 | -0.6 | 44.7 | -3.8 | -34.1
CCCCCCCCCCOC(=O)CCN1CC1 | . | 0.6 | -1.5 | 8.4 | . | 50.8*
CN(C)C(=O)Oc1ccc(OC(=O)c2ccccc2)cc1 | -0.2 | -9.0 | 0.3 | 0.5 | -4.2 | 2.6
COc1ccc(-c2ccc3c(c2)CN(C(=O)NC2CCCCC2)Cc2cnnn2-3)cc1 | . | 3.5 | -1.6 | . | . | .
NC(=N[N+](=O)[O-])N1CCN(C(=O)c2ccccc2)CC1 | 2.5 | . | . | . | . | .
ON=C1/C(=C\c2ccccc2)N2CCC1CC2 | 2.9 | . | . | . | . | .
NC(=O)c1ccc(N=Nc2c(O)[nH]c(=O)[nH]c2=O)cc1 | . | . | . | . | -1.7 | .
O=c1[nH]c(=O)n(CCc2ccc(F)cc2)c(O)c1C=NCCCn1ccnc1 | 26.0* | 12.3 | 3.0 | 0.2 | -3.9 | 3.2
CCCCC(=NO)c1c[nH]c2ccccc12 | 3.1 | . | . | . | . | .
CC(C)CC12CN3CCN(CC(C3)C1=NO)C2 | 4.5 | . | . | . | . | .
CC12CC[C@H]3[C@@H](CCC4(O)C[C@H](O)CCC34C=NNC(=O)c3ccccc3O)C1(O)CCC2C1=CC(=O)OC1 (stereo partly drawn) | -5.3 | . | . | . | . | .
O=C(C(=C1N(Cc2ccc(Cl)nc2)CCN1Cc1ccc(Cl)nc1)[N+](=O)[O-])C(Cl)Cl | 4.3 | 7.9 | 0.3 | 148.0* | -2.7 | -91.4
O=C1NC(=S)N(c2ccc(F)cc2)C(=O)/C1=C/c1ccco1 | . | . | . | . | -3.1 | .
COc1ccc(-c2nc3ccccc3n2OC(=O)N(C)C)cc1 | 0.9 | 5.6 | -3.2 | 6.0 | -0.5 | 10.2
CN1C(=O)C(=Cc2ccc(N3CCOCC3)o2)C(=O)N(C)C1=S | 11.7 | -4.7 | -1.2 | 239.1* | 3.4 | -200.9
COc1ccc(CC(C)NC2CCCCCC2)cc1 (stereo not drawn) | 1.6 | 0.4 | -0.1 | 24.4 | 6.1* | -3.1 | MIN6 prolif-2=-1.7
O=C(NN=C1CN2CCC1CC2)c1cc2ccccc2cc1O | -0.5 | . | . | . | . | .
CN(C)C1=NP(N(C)C)(N(C)C)=NC(c2ccccc2)=N1 | 4.2 | 11.2 | 5.1 | -0.6 | 1.4 | 51.8*
O=C(N/N=C/c1c(O)n(CCC2=CCCCC2)c(=O)[nH]c1=O)c1ccccc1 | -404.4 | 36.6 | 0.2 | 2.4 | 0.3 | 25.1
SMILES | UCH37 inh | H9c2 protect | hiPSC survival | CRFBP-R2 agonist | MIN6 prolif-1 | CRFR2-BP antag | others
CCOC(=O)C(=NNc1ccccc1)N1CC1 | 10.3 | . | . | . | . | .
ON=Cc1c[nH]c2ccccc12 | 2.7 | . | . | . | . | .
CCCCCCn1c(=O)c(C(=O)Nc2ncccc2C)c(O)c2ccccc21 | -7.0 | -6.0 | -0.6 | 1.4 | 6.6* | 2.9 | MIN6 prolif-2=-6.2
O=c1[nH]c(O)c(N=Nc2cc([N+](=O)[O-])ccc2O)c(=O)[nH]1 | 22.7* | 9.7 | -1.9 | 0.2 | . | 23.2
O=C1NC(=O)C(Nc2ccc(Cl)c(Cl)c2)C(=O)N1 | 58.5* | 5.5 | -1.1 | 2.9 | . | 7.0 | UCH37 confirm=-1.9
CCN(CC)c1ccc(/C=N/c2sc3c(c2C#N)C2CCN3CC2)c(O)c1 | . | -0.4 | 6.1 | 171.1* | . | -159.5
COC(=O)C1C(O)C(C)C(O)C(C)C=CC=C(C)C(=O)Nc2c(C)c(OC(C)=O)c3c(c2O)C(=O)C(C)=C2OCOC(=C23)C(C)=CC(C)(O)C(O)C(C)C1O (stereo not drawn) | 15.7 | . | . | . | . | .
COC(=O)C1C2c3ccccc3OC1(C)N=c1sc(=Cc3cn(C)nc3C)c(=O)n12 (stereo not drawn) | 2.0 | . | . | . | . | .
Cc1cc(N(CCCl)CCCl)ccc1C=NNC(=O)c1ccco1 | -63.0 | . | . | . | . | .
CC1CCCCC1NC1CCN(C)CC1 (stereo not drawn) | 2.4 | 1.6 | -0.4 | -0.3 | 6.0* | 0.6 | MIN6 prolif-2=-2.7
CN(C)C(=O)On1c(-c2ccccc2)nc2ccc(Cl)cc21 | -0.8 | -8.3 | 2.3 | -2.4 | 11.9* | -29.3 | MIN6 prolif-2=-6.3
COc1ccc(NC(=O)C2C3CCC(O3)C2C(=O)O)c(OC)c1 (stereo not drawn) | . | -0.9 | 0.8 | 2.2 | 6.7* | 4.9 | MIN6 prolif-2=-3.3
CC(C)N(CCC(C(N)=O)(c1ccccc1)c1ccccn1)C(C)C (stereo not drawn) | 2.0 | -5.0 | -2.6 | -0.6 | 13.2*! | 1.0 | MIN6 prolif-2=3.6
O=C(COc1ccccc1)N1CCN(CCN2C(=O)c3cccc4cccc(c34)C2=O)CC1 | 0.9 | 27.2 | -0.6 | -5.3 | 1.9 | -19.3
CNC(=S)NN=C1C2CN3CCN(C2)CC1(c1ccccc1)C3 | 2.9 | . | . | . | . | .
COc1ccc(N2CC(C(=O)Nc3nnc(Cc4ccccc4)s3)CC2=O)cc1 (stereo not drawn) | 0.1 | 5.9 | -0.6 | -0.5 | 0.4 | -7.0
CC1(C)CSC(=NCc2ccccc2)N1 | 0.2 | -5.2 | -0.9 | 190.8* | -2.9 | 4.1
O=C1NC(=O)C(=Cc2cn(CCOc3ccc4c(c3)OCO4)c3ccccc23)C(=O)N1 | 4.6 | 18.0 | 1.0 | 59.2* | -2.3 | -57.4
COCCCn1c(-c2ccc(OC)cc2)cc(C(=O)NC2CCCCCCC2)c1C | 3.6 | 6.0 | -2.5 | -2.6 | -2.7 | 86.2*
